Test results reported in the RNAGym collection of RNA variant scans (doi:10.1002/anie.201605470).

B1: Osa-1-4 twister ribozyme (parent)
chain: CCGCCUAACACUGCCAAUGCCGGUCCCAAGCCCGGAUAAAAGUGGAGGGGGCGG

Variants of: B1
Assay: self-cleavage, relative activity (ratio to wild type); higher = more cleavage; co-transcriptional
Summary of the method: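 Relative activity is the fraction cleaved divided by that of the wild-type ribozyme. The library came from a DNA template for a 54-nucleotide Oryza sativa twister ribozyme, doped at the 48 positions downstream of the cleavage site with 97 % wild-type base and 1 % of each other base. After 2 h of in vitro transcription at 37 °C with co-transcriptional self-cleavage, the RNA was reverse-transcribed with a template-switching oligonucleotide, amplified by PCR and deep-sequenced, and reads with or without upstream sequence gave the cleavage status.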

| Variant | self-cleavage |
| --- | --- |
| C14U G51A | 0.12 |
| C14U G51C | 0.04 |
| C14U G51U | 0.05 |
| C14U | 0.63 |
| C15G C32A | 0.05 |
| C15G C32G | 0.12 |
| C15G C32U | 0.07 |
| C14U C26G | 0.07 |
| C14U C26A | 0.03 |
| C14U C26U | 0.11 |
| C15A U12A | 0.11 |
| C15A U12G | 0.15 |
| C15A U12C | 0.07 |
| C14G U24G | 0.02 |
| C14G U24C | 0.04 |
| C14G U24A | 0.04 |
| C15A G30U | 0.03 |
| C15A G30C | 0.04 |
| C15A G30A | 0.02 |
| C15A G45A | 0.05 |
| C15A G45U | 0.04 |
| C15A G45C | 0.04 |
| C14U C21G | 0.06 |
| C14U C21U | 0.39 |

| Variant | self-cleavage |
| --- | --- |
| C14U C21A | 0.12 |
| C15G U18A | 0.48 |
| C15G U18G | 0.37 |
| C15G U18C | 0.54 |
| C14G G53U | 0.06 |
| C14G G53A | 0.09 |
| C14G G53C | 0.04 |
| C14U G35U | 0.21 |
| C14U G35C | 0.07 |
| C14U G35A | 0.43 |
| C15G G45C | 0.04 |
| C15G G45U | 0.04 |
| C15G G45A | 0.07 |
| C15G G34A | 0.27 |
| C15G G34C | 0.18 |
| C15G G34U | 0.13 |
| C15A C31A | 0.03 |
| C15A C31G | 0.05 |
| C15A C31U | 0.09 |
| C14U C15U | 0.09 |
| C14U C15A | 0.08 |
| C14U C15G | 0.07 |
| C14G U12G | 0.06 |
| C14G U12A | 0.09 |

| Variant | self-cleavage |
| --- | --- |
| C14G U12C | 0.09 |
| C14U G54A | 0.17 |
| C14U G54C | 0.12 |
| C14U G54U | 0.47 |
| C14U G34U | 0.11 |
| C14U G34C | 0.08 |
| C14U G34A | 0.15 |
| C15G C26G | 0.11 |
| C15G C26U | 0.11 |
| C15G C26A | 0.04 |
| C14U G53C | 0.05 |
| C14U G53U | 0.09 |
| C14U G53A | 0.11 |
| C14U U12A | 0.09 |
| C14U U12G | 0.05 |
| C14U U12C | 0.09 |
| C15G G35U | 0.3 |
| C15G G35A | 0.38 |
| C15G G35C | 0.14 |
| C15U C9A | 0.05 |
| C15U C9U | 0.07 |
| C15U C9G | 0.14 |
| C15G C20G | 0.08 |
| C15G C20A | 0.54 |

| Variant | self-cleavage |
| --- | --- |
| C15G C20U | 0.69 |
| C14U G42U | 0.03 |
| C14U G42C | 0.06 |
| C14U G42A | 0.09 |
| C15G U24G | 0.02 |
| C15G U24A | 0.07 |
| C15G U24C | 0.09 |
| C15A C52A | 0.23 |
| C15A C52U | 0.57 |
| C15A C52G | 0.32 |
| C14U G13U | 0.02 |
| C14U G13C | 0.02 |
| C14U G13A | 0.03 |
| C14U C33U | 0.08 |
| C14U C33G | 0.03 |
| C14U C33A | 0.04 |
| C15G G44A | 0.12 |
| C15G G44U | 0.17 |
| C15G G44C | 0.19 |
| C14U U37C | 0.57 |
| C14U U37A | 0.5 |
| C14U U37G | 0.74 |
| C15U C27A | 0.07 |
| C15A G35U | 0.35 |

| Variant | self-cleavage |
| --- | --- |
| C15A G35C | 0.09 |
| C15A G35A | 0.48 |
| C14G U37A | 0.27 |
| C14G U37G | 0.25 |
| C14G U37C | 0.19 |
| C15A C27G | 0.04 |
| C15A C27A | 0.16 |
| C15A C27U | 0.07 |
| C15A C21G | 0.07 |
| C15A C21U | 0.46 |
| C15A C21A | 0.15 |
| C15G G49A | 0.07 |
| C15G G49C | 0.05 |
| C15G G49U | 0.06 |
| C15A G44A | 0.11 |
| C15A G44U | 0.19 |
| C15A G44C | 0.33 |
| C15A G54C | 0.11 |
| C15A G54A | 0.19 |
| C15A G54U | 0.43 |
| C15G C52U | 0.48 |
| C15G C52G | 0.31 |
| C15G C52A | 0.21 |
| C15G U12G | 0.15 |

| Variant | self-cleavage |
| --- | --- |
| C15G U12C | 0.1 |
| C15G U12A | 0.13 |
| C14G G54C | 0.06 |
| C14G G54U | 0.3 |
| C14G G54A | 0.1 |
| C14U G50A | 0.35 |
| C14U G50C | 0.1 |
| C14U G50U | 0.18 |
| C14U G49C | 0.05 |
| C14U G49U | 0.06 |
| C14U G49A | 0.05 |
| C14U C31U | 0.06 |
| C14U C31A | 0.03 |
| C14U C31G | 0.06 |
| C15A U37C | 0.59 |
| C15A U37G | 0.78 |
| C15A U37A | 0.51 |
| C14U C25A | 0.06 |
| C14U C25U | 0.1 |
| C14U C25G | 0.06 |
| C15G U43G | 0.1 |
| C15G U43A | 0.17 |
| C15G U43C | 0.11 |
| C15A | 0.61 |

| Variant | self-cleavage |
| --- | --- |
| C15G | 0.54 |
| C15U | 0.53 |
| C15G U37G | 0.72 |
| C15G U37A | 0.45 |
| C15G U37C | 0.47 |
| C15G G13A | 0.05 |
| C15G G13C | 0.02 |
| C15G G13U | 0.02 |
| C15G G48C | 0.05 |
| C15G G48U | 0.04 |
| C15G G48A | 0.05 |
| C15G G50A | 0.3 |
| C15G G50U | 0.26 |
| C15G G50C | 0.14 |
| C14U G47C | 0.06 |
| C14U G47U | 0.06 |
| C14U G47A | 0.07 |
| C15A G34A | 0.23 |
| C15A G34C | 0.11 |
| C15A G34U | 0.14 |
| C15A G50A | 0.38 |
| C15A G50U | 0.23 |
| C15A G50C | 0.14 |
